Test results taken from ChEMBL document CHEMBL1142537, “Spirocyclic benzopyran-based derivatives as new anti-ischemic activators of mitochondrial ATP-sensitive potassium channel” (J Med Chem, 2008).
pIC50: −log10 of the molar value. The source made the active and inactive calls. No cut-off for these calls is given here.

Each compound was assayed on Rattus norvegicus (assay: Cardioprotective activity in Langendorff perfused Wistar rat assessed as rate pressure product at 40 mg/kg, ip recorded after 30 mins of ischemia followed by 120 mins of reperfusion in presence of 5-hydroxydecanoic acid). Details: not given.
Type: functional, organism-based
Design: dose 40 mg/kg
Summary of the method: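 In this series the mito-KATP blocker 5-hydroxydecanoic acid (10 mg/kg, in water) was given 20 min before the ip compound (40 mg/kg). The Langendorff protocol was then run: 30 min global ischemia, 120 min reperfusion. RPP at 120 min expressed as % of preischemic value.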

Compound | Activity
CC(=O)Nc1ccc(CN2CC3(CC(C)(C)Oc4ccccc43)OCC2=O)cc1 (racemic) | inactive
CC1(C)CC2(CN(Cc3ccc(NS(C)(=O)=O)cc3)C(=O)CO2)c2cc(Br)ccc2O1 (racemic) | inactive
CC1(C)CC2(CN(Cc3ccc(NS(C)(=O)=O)cc3)CCO2)c2cc(Br)ccc2O1 (racemic) | inactive
CC1=Nc2ccc(Cl)cc2S(=O)(=O)N1 [DIAZOXIDE] | inactive
CC1(C)CC2(CN(Cc3ccccc3)CCO2)c2ccccc2O1 (racemic) | inactive
CC1(C)Oc2ccc(C#N)cc2C(N2CCCC2=O)C1O (stereo not drawn) [CROMAKALIM] | inactive

The compounds below were run on Rattus norvegicus (assay: Hypotensive activity in normotensive Wistar rat assessed as systolic blood pressure at 1 mg/kg, ip after 90 mins). Details: Artery.
Type: functional, organism-based
Design: dose 1 mg/kg
Summary of the method: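 Male 10-week-old normotensive Wistar rats (250 g), heparinized (100 UI ip) and anaesthetised with pentobarbital (60 mg/kg). Tail warmed 20 min under IR lamp, basal systolic pressure taken by tail-cuff. Cromakalim given ip at 1 mg/kg, groups of five. Systolic pressure recorded every 30 min for 90 min, as % of basal.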

Compound | Activity
CC1(C)Oc2ccc(C#N)cc2C(N2CCCC2=O)C1O (stereo not drawn) [CROMAKALIM] | Active

These compounds were tested on Rattus norvegicus (assay: Cardioprotective activity in Langendorff perfused Wistar rat assessed as rate pressure product at 1 mg/kg, ip recorded after 30 mins of global ischemia followed by 120 mins of reperfusion). Details: route intraperitoneal.
Type: functional
Summary of the method: (§1)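 Adult male Wistar rats (260-350 g) given the compound ip in DMSO (40 mg/kg; cromakalim 1 mg/kg), then after 2 h anaesthetised with pentobarbital (100 mg/kg ip) and heparinized (100 UI ip). Hearts on Langendorff apparatus with an LV balloon (end-diastolic 5-10 mmHg). 30 min equilibration, 30 min global no-flow ischemia, 120 min reperfusion. RPP at 120 min expressed as % of preischemic RPP.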

Compound | Activity [%]
CC1(C)Oc2ccc(C#N)cc2C(N2CCCC2=O)C1O (stereo not drawn) [CROMAKALIM] | 94

What follows are compounds tested on Rattus norvegicus (assay: Cardioprotective activity in Langendorff perfused Wistar rat assessed as rate pressure product at 40 mg/kg, ip recorded after 30 mins of global ischemia followed by 120 mins of reperfusion). Details: route intraperitoneal.
Type: functional
Summary of the method: as §1

Compound | Activity [%]
COc1ccc(CN2CC3(CC(C)(C)Oc4ccc(Br)cc43)OCC2=O)cc1 (racemic) | 76
CC1(C)CC2(CN(Cc3ccc(Br)cc3)CCO2)c2cc(Br)ccc2O1 (racemic) | 53
CC1(C)CC2(CN(Cc3ccc(NS(C)(=O)=O)cc3)CCO2)c2ccccc2O1 (racemic) | 23
COc1ccccc1CN1CC2(CC(C)(C)Oc3ccccc32)OCC1=O (racemic) | 36
CC1(C)CC2(CN(Cc3ccc(C(F)(F)F)cc3)CCO2)c2cc(Br)ccc2O1 (racemic) | 84
CC1(C)CC2(CN(Cc3ccc(N)cc3)C(=O)CO2)c2cc(Br)ccc2O1 (racemic) | 52
CC1(C)CC2(CN(Cc3ccc(Br)cc3)CCO2)c2ccccc2O1 (racemic) | 43
CC1(C)CC2(CN(Cc3ccc(C(F)(F)F)cc3)C(=O)CO2)c2ccccc2O1 (racemic) | 2
CC1(C)CC2(CN(Cc3ccc(N)cc3)C(=O)CO2)c2ccccc2O1 (racemic) | 53
COc1ccc(CN2CC3(CC(C)(C)Oc4ccccc43)OCC2=O)cc1 (racemic) | 27
CC1(C)CC2(CN(Cc3ccccc3)C(=O)CO2)c2ccccc2O1 (racemic) | 35
CC1(C)CC2(CN(Cc3ccc(C(F)(F)F)cc3)CCO2)c2ccccc2O1 (racemic) | 34
COc1cccc(CN2CC3(CC(C)(C)Oc4ccc(Br)cc43)OCC2=O)c1 (racemic) | 27
Cc1ccc(CN2CCOC3(C2)CC(C)(C)Oc2ccccc23)cc1 (racemic) | 35
COc1ccccc1CN1CC2(CC(C)(C)Oc3ccc(Br)cc32)OCC1=O (racemic) | 42
Cc1ccc(CN2CC3(CC(C)(C)Oc4ccc(Br)cc43)OCC2=O)cc1 (racemic) | 38
COc1cccc(CN2CCOC3(C2)CC(C)(C)Oc2ccc(Br)cc23)c1 (racemic) | 42

Compound | Activity [%]
Cc1ccc(CN2CCOC3(C2)CC(C)(C)Oc2ccc(Br)cc23)cc1 (racemic) | 57
CC1(C)CC2(CN(Cc3ccccc3)CCO2)c2cc(Br)ccc2O1 (racemic) | 42
CC1(C)CC2(CN(Cc3ccccc3)C(=O)CO2)c2cc(Br)ccc2O1 (racemic) | 37
CC1(C)CC2(CN(Cc3ccc(N)cc3)CCO2)c2cc(Br)ccc2O1 (racemic) | 30
CC1(C)CC2(CN(Cc3ccc(C(F)(F)F)cc3)C(=O)CO2)c2cc(Br)ccc2O1 (racemic) | 47
Cc1ccc(CN2CC3(CC(C)(C)Oc4ccccc43)OCC2=O)cc1 (racemic) | 44
COc1ccc(CN2CCOC3(C2)CC(C)(C)Oc2ccc(Br)cc23)cc1 (racemic) | 60
COc1ccccc1CN1CCOC2(C1)CC(C)(C)Oc1ccccc12 (racemic) | 65
CC1(C)CC2(CN(Cc3ccc(N)cc3)CCO2)c2ccccc2O1 (racemic) | 58
CC1(C)CC2(CN(Cc3ccc(Br)cc3)C(=O)CO2)c2cc(Br)ccc2O1 (racemic) | 23
COc1ccccc1CN1CCOC2(C1)CC(C)(C)Oc1ccc(Br)cc12 (racemic) | 59
CC1(C)CC2(CN(Cc3ccc(Br)cc3)C(=O)CO2)c2ccccc2O1 (racemic) | 80
CC1(C)CC2(CN(Cc3ccccc3)CCO2)c2ccccc2O1 (racemic) | 77
CC1(C)CC2(CN(Cc3ccc(NS(C)(=O)=O)cc3)C(=O)CO2)c2ccccc2O1 (racemic) | 70
COc1ccc(CN2CCOC3(C2)CC(C)(C)Oc2ccccc23)cc1 (racemic) | 61
COc1cccc(CN2CCOC3(C2)CC(C)(C)Oc2ccccc23)c1 (racemic) | 38
COc1cccc(CN2CC3(CC(C)(C)Oc4ccccc43)OCC2=O)c1 (racemic) | 29

What follows are compounds tested on Aorta (assay: Vasorelaxation activity in Wistar rat thoracic aortic ring assessed as inhibition of KCl-induced contraction). Details: not given.
Type: functional, tissue-based
Summary of the method: (§2)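 Endothelium-denuded rat aortic rings recorded isometrically, equilibrated 60 min. Denudation checked with ACh (10 µM) on KCl (20 mM) tone; rings relaxing ≥10% discarded. Rings contracted with 20 mM KCl, then given 3-fold cumulative concentrations from 10 nM to 100 µM.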

pIC50 | Compound
5.52 | COc1ccc(CN2CC3(CC(C)(C)Oc4ccc(Br)cc43)OCC2=O)cc1 (racemic)
4.81 | CC1(C)CC2(CN(Cc3ccc(NS(C)(=O)=O)cc3)CCO2)c2ccccc2O1 (racemic)
4.75 | CC1(C)CC2(CN(Cc3ccc(C(F)(F)F)cc3)CCO2)c2cc(Br)ccc2O1 (racemic)
5.15 | CC1(C)CC2(CN(Cc3ccc(C(F)(F)F)cc3)C(=O)CO2)c2ccccc2O1 (racemic)
4.55 | CC1(C)CC2(CN(Cc3ccccc3)C(=O)CO2)c2ccccc2O1 (racemic)
4.64 | CC1(C)CC2(CN(Cc3ccc(C(F)(F)F)cc3)CCO2)c2ccccc2O1 (racemic)
4.84 | CC1(C)CC2(CN(Cc3ccccc3)C(=O)CO2)c2cc(Br)ccc2O1 (racemic)
4.46 | COc1ccc(CN2CCOC3(C2)CC(C)(C)Oc2ccc(Br)cc23)cc1 (racemic)
4.55 | CC1(C)CC2(CN(Cc3ccc(N)cc3)CCO2)c2ccccc2O1 (racemic)
5.31 | CC1(C)CC2(CN(Cc3ccc(Br)cc3)C(=O)CO2)c2ccccc2O1 (racemic)
5.17 | CC1(C)CC2(CN(Cc3ccccc3)CCO2)c2ccccc2O1 (racemic)
5.53 | CC1(C)CC2(CN(Cc3ccc(NS(C)(=O)=O)cc3)C(=O)CO2)c2ccccc2O1 (racemic)

These compounds were tested on Rattus norvegicus (assay: Antiischemic activity in Langendorff perfused Wistar rat assessed as ratio of ischemic area to total area at 40 mg/kg, ip). Details: route intraperitoneal.
Type: functional

Compound | Ratio [%]
COc1ccc(CN2CC3(CC(C)(C)Oc4ccc(Br)cc43)OCC2=O)cc1 (racemic) | 16
CC1(C)CC2(CN(Cc3ccc(Br)cc3)CCO2)c2cc(Br)ccc2O1 (racemic) | 16
CC1(C)CC2(CN(Cc3ccc(NS(C)(=O)=O)cc3)CCO2)c2ccccc2O1 (racemic) | 35
COc1ccccc1CN1CC2(CC(C)(C)Oc3ccccc32)OCC1=O (racemic) | 25
CC1(C)CC2(CN(Cc3ccc(C(F)(F)F)cc3)CCO2)c2cc(Br)ccc2O1 (racemic) | 5
CC1(C)CC2(CN(Cc3ccc(N)cc3)C(=O)CO2)c2cc(Br)ccc2O1 (racemic) | 22
CC1(C)CC2(CN(Cc3ccc(Br)cc3)CCO2)c2ccccc2O1 (racemic) | 35
CC1(C)CC2(CN(Cc3ccc(C(F)(F)F)cc3)C(=O)CO2)c2ccccc2O1 (racemic) | 53
CC1(C)CC2(CN(Cc3ccc(N)cc3)C(=O)CO2)c2ccccc2O1 (racemic) | 19
COc1ccc(CN2CC3(CC(C)(C)Oc4ccccc43)OCC2=O)cc1 (racemic) | 29
CC1(C)CC2(CN(Cc3ccccc3)C(=O)CO2)c2ccccc2O1 (racemic) | 33
CC1(C)CC2(CN(Cc3ccc(C(F)(F)F)cc3)CCO2)c2ccccc2O1 (racemic) | 31
COc1cccc(CN2CC3(CC(C)(C)Oc4ccc(Br)cc43)OCC2=O)c1 (racemic) | 29
Cc1ccc(CN2CCOC3(C2)CC(C)(C)Oc2ccccc23)cc1 (racemic) | 47
COc1ccccc1CN1CC2(CC(C)(C)Oc3ccc(Br)cc32)OCC1=O (racemic) | 28
Cc1ccc(CN2CC3(CC(C)(C)Oc4ccc(Br)cc43)OCC2=O)cc1 (racemic) | 22
COc1cccc(CN2CCOC3(C2)CC(C)(C)Oc2ccc(Br)cc23)c1 (racemic) | 29
Cc1ccc(CN2CCOC3(C2)CC(C)(C)Oc2ccc(Br)cc23)cc1 (racemic) | 29

Compound | Ratio [%]
CC1(C)CC2(CN(Cc3ccccc3)CCO2)c2cc(Br)ccc2O1 (racemic) | 31
CC1(C)CC2(CN(Cc3ccccc3)C(=O)CO2)c2cc(Br)ccc2O1 (racemic) | 43
CC1(C)CC2(CN(Cc3ccc(N)cc3)CCO2)c2cc(Br)ccc2O1 (racemic) | 39
CC1(C)CC2(CN(Cc3ccc(C(F)(F)F)cc3)C(=O)CO2)c2cc(Br)ccc2O1 (racemic) | 42
Cc1ccc(CN2CC3(CC(C)(C)Oc4ccccc43)OCC2=O)cc1 (racemic) | 23
COc1ccc(CN2CCOC3(C2)CC(C)(C)Oc2ccc(Br)cc23)cc1 (racemic) | 10
COc1ccccc1CN1CCOC2(C1)CC(C)(C)Oc1ccccc12 (racemic) | 34
CC1(C)CC2(CN(Cc3ccc(N)cc3)CCO2)c2ccccc2O1 (racemic) | 25
CC1(C)CC2(CN(Cc3ccc(Br)cc3)C(=O)CO2)c2cc(Br)ccc2O1 (racemic) | 47
COc1ccccc1CN1CCOC2(C1)CC(C)(C)Oc1ccc(Br)cc12 (racemic) | 30
CC1(C)CC2(CN(Cc3ccc(Br)cc3)C(=O)CO2)c2ccccc2O1 (racemic) | 23
CC1=Nc2ccc(Cl)cc2S(=O)(=O)N1 [DIAZOXIDE] | 28
CC1(C)CC2(CN(Cc3ccccc3)CCO2)c2ccccc2O1 (racemic) | 18
CC1(C)CC2(CN(Cc3ccc(NS(C)(=O)=O)cc3)C(=O)CO2)c2ccccc2O1 (racemic) | 23
COc1ccc(CN2CCOC3(C2)CC(C)(C)Oc2ccccc23)cc1 (racemic) | 26
COc1cccc(CN2CCOC3(C2)CC(C)(C)Oc2ccccc23)c1 (racemic) | 17
COc1cccc(CN2CC3(CC(C)(C)Oc4ccccc43)OCC2=O)c1 (racemic) | 41

The compounds below were run on Aorta (assay: Vasorelaxation activity in Wistar rat thoracic aortic ring assessed as inhibition of KCl-induced contraction at 100 uM relative to KCl). Details: not given.
Type: functional
Summary of the method: as §2

Compound | Emax at 100 µM [%]
COc1ccc(CN2CC3(CC(C)(C)Oc4ccc(Br)cc43)OCC2=O)cc1 (racemic) | 91.8
CC1(C)CC2(CN(Cc3ccc(NS(C)(=O)=O)cc3)CCO2)c2ccccc2O1 (racemic) | 80.6
CC(=O)Nc1ccc(CN2CC3(CC(C)(C)Oc4ccccc43)OCC2=O)cc1 (racemic) | 56.5
CC1(C)CC2(CN(Cc3ccc(C(F)(F)F)cc3)CCO2)c2cc(Br)ccc2O1 (racemic) | 57.8
CC1(C)CC2(CN(Cc3ccc(C(F)(F)F)cc3)C(=O)CO2)c2ccccc2O1 (racemic) | 101
CC1(C)CC2(CN(Cc3ccc(N)cc3)C(=O)CO2)c2ccccc2O1 (racemic) | 12.5
CC(=O)Nc1ccc(CN2CCOC3(C2)CC(C)(C)Oc2ccc(Br)cc23)cc1 (racemic) | 99.8
CC(=O)Nc1ccc(CN2CC3(CC(C)(C)Oc4ccc(Br)cc43)OCC2=O)cc1 (racemic) | 69.7
CC(=O)Nc1ccc(CN2CCOC3(C2)CC(C)(C)Oc2ccccc23)cc1 (racemic) | 76.6
CC1(C)CC2(CN(Cc3ccccc3)C(=O)CO2)c2ccccc2O1 (racemic) | 55.3
CC1(C)CC2(CN(Cc3ccc(C(F)(F)F)cc3)CCO2)c2ccccc2O1 (racemic) | 59.9
CC1(C)CC2(CN(Cc3ccc(NS(C)(=O)=O)cc3)C(=O)CO2)c2cc(Br)ccc2O1 (racemic) | 86.8
CC1(C)CC2(CN(Cc3ccccc3)C(=O)CO2)c2cc(Br)ccc2O1 (racemic) | 65.8
CC1(C)CC2(CN(Cc3ccc(NS(C)(=O)=O)cc3)CCO2)c2cc(Br)ccc2O1 (racemic) | 98.1
COc1ccc(CN2CCOC3(C2)CC(C)(C)Oc2ccc(Br)cc23)cc1 (racemic) | 61.6
CC1(C)CC2(CN(Cc3ccc(N)cc3)CCO2)c2ccccc2O1 (racemic) | 52.3
CC1(C)CC2(CN(Cc3ccc(Br)cc3)C(=O)CO2)c2ccccc2O1 (racemic) | 89.2
CC1(C)CC2(CN(Cc3ccccc3)CCO2)c2ccccc2O1 (racemic) | 85.9
CC1(C)CC2(CN(Cc3ccc(NS(C)(=O)=O)cc3)C(=O)CO2)c2ccccc2O1 (racemic) | 98
